The results in this text go back to ChEMBL document CHEMBL4138101, “Rhodium-catalyzed C-H bond activation for the synthesis of quinonoid compounds: Significant Anti-Trypanosoma cruzi activities and electrochemical studies of functionalized quinones” (Eur J Med Chem, 2017).

The subject of series [1] is Trypanosoma cruzi. As to the kind of experiment: Antitrypanosomal activity against bloodstream forms of Trypanosoma cruzi Y isolated from parasite infected Albino Swiss mouse assessed as induction of parasite lysis incubated for 24 hrs by Neubauer chamber based cell counting method. In kind it is functional, organism-based. Put shortly: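 Bloodstream trypomastigotes were taken from infected mice at peak parasitemia by differential centrifugation and resuspended at 10x10^6 cells/mL in DMES medium. They were mixed 1:1 with compound at twice the final concentration, with DMSO final ≤0.1%, and incubated at 37°C for 24 h. Benznidazole was the control. Counts were made in a Neubauer chamber, giving IC50/24 h as the concentration causing 50% parasite lysis.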

The nature of series [2]: Cytotoxicity against Swiss albino mouse peritoneal macrophages after 24 hrs by PrestoBlue dye based assay. The series is classed as cell-based, Peritoneal macrophage. The following applies: read-out: LC50.
A short description of series [3]: Selectivity index, ratio of LC50 for cytotoxicity against Swiss albino mouse peritoneal macrophages to IC50 for Antitrypanosomal activity against bloodstream forms of Trypanosoma cruzi Y isolated from parasite infected Albino Swiss mouse. In kind it is toxicity. Particulars: read-out: Ratio LC50/IC50.
Series [4] has as its system Trypanosoma cruzi. The series can be described thus: Potency index, ratio of juglone IC50 to compound IC50 for antitrypanosomal activity against bloodstream forms of Trypanosoma cruzi Y isolated from parasite infected Albino Swiss mouse. In kind it is functional.

The structures appear in SMILES notation. pIC50: −log10 of the molar value.

As a reminder, the pIC50 is the negative decadic logarithm of the IC50, by convention in mol/L. Consider `CC1=CC(=O)c2c(ccc(I)c2O)C1=O`, for which the pIC50 in the series on Trypanosoma cruzi [1] was 6.00. Moreover, the CC50 at 24 h in series [2] amounted to 15.7 µM. The selectivity ratio in series [3] was 15.8.
Consider `O=C1C=CC(=O)C(Br)=C1`, for which the pIC50 in the series on Trypanosoma cruzi [1] is 4.67. The CC50 at 24 h in series [2] came to 34.4 µM. The selectivity ratio in series [3] was 1.6.
Regarding `O=C1C(Br)=C(Br)C(=O)c2c(I)cccc21`, the pIC50 in the series on Trypanosoma cruzi [1] is 5.65. In series [2], the CC50 at 24 h worked out at 11.8 µM. Moreover, the selectivity ratio in series [3] was determined as 5.3.
The matching figures for `O=C1C=C(Br)C(=O)C(Cl)=C1Cl`: 4.81, > 100 µM and > 6.5.
In the case of `COC1=C(I)C(=O)C(I)=C(OC)C1=O`, the pIC50 in the series with Trypanosoma cruzi [1] was 5.71. The CC50 at 24 h in series [2] stood at 27.7 µM.
With `O=C1C=C([Se]c2ccccc2)C(=O)C=C1[Se]c1ccccc1`, the pIC50 in the series on Trypanosoma cruzi [1] was 4.08. Further, in series [2], the CC50 at 24 h was > 100 µM. For the same compound, the selectivity ratio in series [3] was > 1.2.
`CC(=O)Oc1cccc2c1C(=O)C(Br)=CC2=O`: the pIC50 in the series with Trypanosoma cruzi [1] was 6.07.
As for `O=C1C(Cl)=C(Cl)C(=O)c2c(I)cccc21`, in the series with Trypanosoma cruzi [1], the pIC50 is 5.14. In addition, the CC50 at 24 h in series [2] was determined as 27.8 µM. Moreover, the selectivity ratio in series [3] was determined as 3.8.
For `O=C1C=CC(=O)c2c(/C=C/c3ccccc3)cccc21`, the pIC50 in the series with Trypanosoma cruzi [1] is 6.72. Further, the CC50 at 24 h in series [2] came out at 11.9 µM. Moreover, the selectivity ratio in series [3] was 62.5.
As for `O=C(Cn1ccnc1[N+](=O)[O-])NCc1ccccc1` [BENZNIDAZOLE], in the series with Trypanosoma cruzi [1], the pIC50 is 5.01. For the same compound, the CC50 at 24 h in series [2] was > 4000 µM. Further, in series [3], the selectivity ratio is > 413.
Turning to `O=C1C=C(I)C(=O)C(Cl)=C1Cl`, the pIC50 in the series on Trypanosoma cruzi [1] is 4.57. Besides, the CC50 at 24 h in series [2] is > 100 µM. Also, the selectivity ratio in series [3] was > 4.7.
Regarding `COc1c(I)ccc2c1C(=O)C=C(C)C2=O`, in the series with Trypanosoma cruzi [1], the pIC50 was 5.39. For the same compound, the CC50 at 24 h in series [2] came out at 24.7 µM. Also, in series [3], the selectivity ratio was 6.1.
For the compound `O=C1C=C(Br)C(=O)c2ccccc21` [2-Bromo-1,4-naphthoquinone], the pIC50 in the series with Trypanosoma cruzi [1] was 5.86.
Regarding `O=C1C=CC(=O)c2c(I)ccc(I)c21`, in the series on Trypanosoma cruzi [1], the pIC50 is 6.66. Also, the CC50 at 24 h in series [2] was found to be 12.9 µM.
`O=C1C=CC(=O)c2c1cccc2-c1ccccc1`: the pIC50 in the series with Trypanosoma cruzi [1] was 5.91. Besides, the CC50 at 24 h in series [2] was found to be 12.7 µM. The selectivity ratio in series [3] stood at 10.2. Moreover, in the series with Trypanosoma cruzi [4], the Ratio came to 5.2.
Consider `COC1=C(I)C(=O)C=CC1=O`, for which the pIC50 in the series with Trypanosoma cruzi [1] is 4.62. Moreover, the CC50 at 24 h in series [2] was 32.6 µM. For the same compound, the selectivity ratio in series [3] is 1.4.
Take `CC(C)(C)C1=CC(=O)C(I)=CC1=O`: the pIC50 in the series with Trypanosoma cruzi [1] is 4.89. For the same compound, the CC50 at 24 h in series [2] was 35.9 µM. Besides, the selectivity ratio in series [3] worked out at 2.8.
With `O=C1C(Br)=CC(=O)c2c(I)cccc21`, in the series with Trypanosoma cruzi [1], the pIC50 is 5.86. Further, the CC50 at 24 h in series [2] was found to be 12.2 µM. For the same compound, the selectivity ratio in series [3] came out at 8.8. Besides, the Ratio with Trypanosoma cruzi [4] worked out at 4.7.
Take `COC(=O)c1ccc(I)c2c1C(=O)C=CC2=O`: in the series with Trypanosoma cruzi [1], the pIC50 was 5.79. In addition, the CC50 at 24 h in series [2] came to 13.9 µM. Besides, the selectivity ratio in series [3] came to 8.7.
Regarding `O=C1C=CC(=O)c2c(C#Cc3ccccc3)cccc21`, in the series on Trypanosoma cruzi [1], the pIC50 is 5.66. Moreover, the CC50 at 24 h in series [2] stood at 12.5 µM. In addition, the selectivity ratio in series [3] was found to be 5.7.
Regarding `O=C1C=CC(=O)C(I)=C1`, the pIC50 in the series with Trypanosoma cruzi [1] was 4.22. Also, the CC50 at 24 h in series [2] was determined as 86 µM.
Turning to `COc1cccc2c1C(=O)C=CC2=O`, in the series with Trypanosoma cruzi [1], the pIC50 was 5.99.
`O=C1C=C([Se]c2ccccc2)C(=O)c2ccccc21`: the pIC50 in the series on Trypanosoma cruzi [1] is 5.95. The CC50 at 24 h in series [2] was found to be 12.7 µM. For the same compound, the selectivity ratio in series [3] is 11.2.
With `O=C1C=CC(=O)c2c(O)cccc21` [JUGLONE], the pIC50 in the series on Trypanosoma cruzi [1] is 5.19.
Take `CC(C)(C)C1=CC(=O)C(Br)=CC1=O`: the pIC50 in the series with Trypanosoma cruzi [1] was 4.85. Further, the CC50 at 24 h in series [2] amounted to 42.3 µM. Also, the selectivity ratio in series [3] was determined as 3.
For `O=C1C=CC(=O)C([Se]c2ccccc2)=C1`, in that order: 4.80, 13.8 µM and 0.86.
For `COc1ccc2c(c1I)C(=O)C=CC2=O`, the pIC50 in the series on Trypanosoma cruzi [1] was 5.93. In addition, in series [2], the CC50 at 24 h was found to be 14.2 µM. For the same compound, in series [3], the selectivity ratio amounted to 12.1.
Turning to `CC1=C(C)C(=O)C(I)=CC1=O`, the pIC50 in the series on Trypanosoma cruzi [1] was 5.00. Also, the CC50 at 24 h in series [2] came out at 15.4 µM. Besides, in series [3], the selectivity ratio was 1.5.
With `O=C1C=CC(=O)c2c(O)c(I)cc(I)c21`, the pIC50 with Trypanosoma cruzi [1] was 4.61. The CC50 at 24 h in series [2] was > 100 µM. Also, the selectivity ratio in series [3] was > 5.1.
The matching figures for `CCOC(=O)/C=C/c1cccc2c1C(=O)C=CC2=O`: 5.22, 12.7 µM and 2.1.
For the compound `O=C1C=CC(=O)c2c(I)cccc21`, the pIC50 in the series with Trypanosoma cruzi [1] was 6.23. Moreover, the CC50 at 24 h in series [2] was found to be 11.5 µM. Besides, in series [3], the selectivity ratio was 19.5.
The matching figures for `COc1cc2c(c(I)c1OC)C(=O)C=CC2=O`: 5.79, 12.2 µM and 7.5.
For `O=C1C=C(I)C(=O)c2ccccc21`, in that order: 5.75, 14.7 µM and 8.2.
As for `CC(=O)Oc1cccc2c1C(=O)C=CC2=O`, the pIC50 in the series with Trypanosoma cruzi [1] was 6.80.
For `Nc1c(I)ccc2c1C(=O)C=CC2=O`, in the series with Trypanosoma cruzi [1], the pIC50 is 6.25. Besides, in series [2], the CC50 at 24 h amounted to 13.1 µM. In addition, the selectivity ratio in series [3] worked out at 23.4.
For `COc1c(I)ccc2c1C(=O)C=CC2=O`, in that order: 5.87, 13.3 µM and 9.8.
As for `Cc1cc(I)c2c(c1)C(=O)C=CC2=O`, the pIC50 with Trypanosoma cruzi [1] is 6.31. Further, the CC50 at 24 h in series [2] came to 12.1 µM. The selectivity ratio in series [3] was found to be 24.7.
On to `CC1=CC(=O)c2c(O)cccc2C1=O` [PLUMBAGIN], for which, in the series on Trypanosoma cruzi [1], the pIC50 is 5.86.
Consider `O=C1C=CC(=O)c2c1ccc(I)c2O`, for which the pIC50 in the series with Trypanosoma cruzi [1] was 4.38. The CC50 at 24 h in series [2] is > 100 µM. For the same compound, the selectivity ratio in series [3] was > 4.6.
With `COc1ccc(I)c2c1C(=O)C=CC2=O`, the pIC50 with Trypanosoma cruzi [1] was 5.45. Also, in series [2], the CC50 at 24 h is 13.6 µM. Further, the selectivity ratio in series [3] was 3.8.
